Results reported in ChEMBL document CHEMBL4842360, “Discovery of a Bicyclic Peptidyl Pan-Ras Inhibitor” (J Med Chem, 2021).
Blank lines part the entries; values can stand above or below the compound they belong to. Numbered stars: 1 amine (or outer) side, 2 acyl side, 3 side chain; on linkers, the order of the positions; unused ones are H or OH. Bridge positions count the residues as written; N and C are the ends. Square brackets hold non-standard residues; d marks the D form. Peptide text beside a SMILES is read from it. Trimesoyl = O=C(c1cc(C(=O)[*:2])cc(C(=O)[*:3])c1)[*:1]; Phe(4-F) = N[C@@H](Cc1ccc(F)cc1)C(=O)O; 2Nal = N[C@@H](Cc1ccc2ccccc2c1)C(=O)O; d2Nal = N[C@H](Cc1ccc2ccccc2c1)C(=O)O; X1 = CCCCCCC[C@H](N[*:1])C(=O)[*:2]; Phg = N[C@H](C(=O)O)c1ccccc1; dNle = CCCC[C@@H](N)C(=O)O; Nle = CCCC[C@H](N)C(=O)O; Orn = NCCC[C@H](N)C(=O)O; Dap = NC[C@H](N)C(=O)O; X2 = C(C[*:1])C[*:2]; βAla = NCCC(=O)O

Experiments:
NCI-H358 [1] = test: Antiproliferative activity against human NCI-H358 cells incubated for 96 hrs by MTT assay; type: functional, cell-based; details: Homo sapiens, NCI-H358, 96 h; read-out: EC50
How it was run: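 H358 cells at 5,000/well, grown overnight, treated with serially diluted peptide (0–40 μM) in 10% FBS medium for 96 h at 37 °C. MTT added for 4 h, formazan solubilized overnight in SDS-HCl, absorbance read at 570 nm.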

NCI-H358 [2] = test: Antiproliferative activity against human NCI-H358 cells incubated for 96 hrs by Celltiter-Glo assay; type: functional, cell-based; details: Homo sapiens, NCI-H358, 96 h; read-out: EC50
[3] = Drug localization in cytosol of human HeLa cells assessed as mean fluorescence intensity at 5 uM incubated for 2 hrs by flow cytometry relative to relative to extracellular concentration; type: ADME, subcellular
GTPase KRas [4] = target: T1, GTPase KRas (Homo sapiens, UniProt P01116, G12V); test: biochemical
GTPase KRas [5] = target: GTPase KRas (Homo sapiens, UniProt P01116, G12D); test: Binding affinity to recombinant human KRAS G12D mutant incubated for 0.5 hrs by ELISA
PANC-1 = test: Antitumor activity against human PANC-1 cells xenografted in BALB/c mouse assessed as inhibition of cell growth at 40 mg/kg, iv administered once every 2 days for 4 weeks; type: functional; details: PANC-1, iv, 672 h, read-out: GI
NCI-H1299 [6] = test: Induction of apoptosis in human NCI-H1299 cells by MTT assay; type: functional, cell-based
GTPase KRas [7] = target: T1, GTPase KRas; test: Inhibition of GPPNP bound KRAS G12V mutant (unknown origin) assessed as reduction in KRAS/GST-fused Raf RBD interaction incubated for 2 hrs by HTRF assay
NCI-H1299 [8] = test: Induction of apoptosis in human NCI-H1299 cells incubated for 24 hrs by MTT assay; type: functional, cell-based; details: NCI-H1299, 24 h

T1 sequence (P01116 whole entry G12V): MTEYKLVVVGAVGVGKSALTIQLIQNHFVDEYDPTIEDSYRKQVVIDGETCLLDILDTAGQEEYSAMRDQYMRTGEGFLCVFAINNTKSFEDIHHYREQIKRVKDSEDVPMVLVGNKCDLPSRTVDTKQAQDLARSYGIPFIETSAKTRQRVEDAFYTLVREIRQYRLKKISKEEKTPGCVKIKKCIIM
GTPase KRas (Homo sapiens, UniProt P01116, G12D), sequence (P01116 whole entry G12D): as the sequence (P01116 whole entry G12V) above, with V12D counted along it

Compound: CC[C@@H](C)[C@@H]1NC(=O)[C@H](Cc2cn(CCc3c(C)[nH]c4cc(Cl)cc(Cl)c34)nn2)NC(=O)[C@@H](CC(N)=O)NC(=O)[C@H](CCCNC(=N)N)NC(=O)[C@H](Cc2ccccc2)NC(=O)[C@@H](CC(C)C)NC(=O)[C@@H](C)NC(=O)c2cc3cc(c2)C(=O)NC[C@@H](C(N)=O)NC(=O)[C@H](CCCNC(=N)N)NC(=O)[C@H](CCCNC(=N)N)NC(=O)[C@H](CCCNC(=N)N)NC(=O)[C@H](CCCNC(=N)N)NC(=O)[C@H](Cc2ccc4ccccc4c2)NC(=O)[C@H](Cc2ccccc2)NC(=O)C(CCCCNC3=O)NC(=O)[C@H](CC(=O)O)NC1=O (some centres not stated)
- IC50 (GTPase KRas [7]): 3.4 µM
- EC50 (NCI-H1299 [8]): 8 µM

Compound: C[C@@H]1NC(=O)[C@@H](Cc2ccccc2)NC(=O)[C@@H]2CCCCNC(=O)c3cc(cc(c3)C(=O)N[C@H](Cc3ccc4ccccc4c3)C(=O)N[C@@H](CO)C(=O)N[C@@H](CCC(N)=O)C(=O)N[C@H](Cc3ccc4ccccc4c3)C(=O)N[C@@H](c3ccccc3)C(=O)N2)C(=O)NC[C@@H](C(=O)N[C@@H](CCCN)C(=O)N[C@H](CCCNC(=N)N)C(=O)N[C@@H](Cc2ccc(F)cc2)C(=O)N[C@H](C)C(=O)N[C@@H](CCCCN)C(N)=O)NC(=O)[C@H](CCCNC(=N)N)NC(=O)[C@@H](CCCNC(=N)N)NC1=O ([d2Nal]SQ[d2Nal][Phg]K[dF]A[dR]R[Dap][Orn][dR][Phe(4-F)][dA]K-NH2; linker N-6-11 via Trimesoyl)
- Drug uptake [3]: Active

Compound: C[C@@H]1NC(=O)[C@@H](Cc2ccccc2)NC(=O)[C@@H]2CCCCNC(=O)c3cc(cc(c3)C(=O)N[C@H](Cc3ccc4ccccc4c3)C(=O)N[C@@H](CO)C(=O)N[C@@H](CCC(N)=O)C(=O)N[C@H](Cc3ccc4ccccc4c3)C(=O)N[C@@H](c3ccccc3)C(=O)N2)C(=O)NC[C@@H](C(=O)N[C@@H](CCN)CC(=O)N[C@H](CCCNC(=N)N)C(=O)N[C@@H](Cc2ccc(F)cc2)C(=O)N[C@H](C)C(=O)N[C@@H](CCCCN)C(N)=O)NC(=O)[C@H](CCCNC(=N)N)NC(=O)[C@@H](CCCNC(=N)N)NC1=O
- EC50 (NCI-H358 [1]): 17 µM

Continued, in another order:

- EC50 (NCI-H358 [1]): 29 µM
- EC50 (NCI-H358 [2]): 22 µM
- Drug uptake [3]: Active
- Kd (GTPase KRas [4]): 0.14 µM
Compound: C[C@@H]1NC(=O)[C@@H](Cc2ccccc2)NC(=O)[C@@H]2CCCCNC(=O)c3cc(cc(c3)C(=O)N[C@H](Cc3ccc4ccccc4c3)C(=O)N[C@@H](CO)C(=O)N[C@@H](CCC(N)=O)C(=O)N[C@H](Cc3ccc4ccccc4c3)C(=O)N[C@@H](c3ccccc3)C(=O)N2)C(=O)NC[C@@H](C(=O)NCCC(=O)NCCC(=O)NC(CCCCN)C(N)=O)NC(=O)[C@H](CCCNC(=N)N)NC(=O)[C@@H](CCCNC(=N)N)NC1=O (some centres not stated)

- Kd (GTPase KRas [5]): 0.022 µM
Compound: CCCCCCC[C@@H]1NC(=O)[C@@H]2CSCCCSC[C@H](NC(=O)[C@H](Cc3c[nH]c4ccccc34)NC(=O)[C@@H]3CCCN3C(=O)[C@H](CC(=O)O)NC(=O)[C@H](Cc3ccc(F)cc3)NC(=O)[C@H](CO)NC1=O)C(=O)NCCC(=O)N1CCC[C@H]1C(=O)N[C@@H](CCCC)C(=O)N2 (cyclo(C[X1]S[Phe(4-F)]DPWC[βAla]P[Nle]); linker 1-8 via X2)
- inhibition in vivo at 40 mg/kg (PANC-1): 65%

- EC50 (NCI-H1299 [6]): 3 µM
Compound: CCCC[C@H]1NC(=O)[C@H](Cc2ccc(F)cc2)NC(=O)[C@H](CCCNC(=N)N)NC(=O)[C@@H](Cc2ccc3ccccc3c2)NC(=O)[C@H](CCCNC(=N)N)NC(=O)[C@H](CCCNC(=N)N)NC(=O)[C@H](CCCNC(=N)N)NC(=O)[C@@H](C)NC(=O)[C@H]([C@@H](C)O)NC(=O)[C@H](Cc2c[nH]c3ccccc23)NC(=O)[C@H](CCC(N)=O)NC1=O (cyclo(WT[dA]RRR[d2Nal]R[Phe(4-F)][dNle]Q))

- Drug uptake [3]: 120%
Compound: N=C(N)NCCC[C@@H]1NC(=O)[C@H](Cc2ccc3ccccc3c2)NC(=O)[C@@H](Cc2ccccc2)NC(=O)[C@H](Cc2ccccc2)NC(=O)[C@H](CCC(N)=O)NC(=O)[C@@H](CCCNC(=N)N)NC(=O)[C@H](CCCNC(=N)N)NC(=O)[C@@H](CCCNC(=N)N)NC1=O (cyclo([2Nal]R[dR]R[dR]QF[dF]))
